Reference: ChEMBL document CHEMBL1240431, “Design, synthesis and anti-ulcerogenic effect of some of furo-salicylic acid derivatives on acetic acid-induced ulcerative colitis” (Eur J Med Chem, 2010)

Experiments:
Candida albicans = experiment: Antifungal activity agaisnt Candida albicans ATCC 10231 by agar diffusion method
Escherichia coli = experiment: Antibacterial activity agaisnt Escherichia coli MTCC 8739 by agar diffusion method; assay type: functional
Summary of the method: (§1)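 Mueller Hinton agar (pH 7.4) was seeded with 24-h cultures adjusted to 0.5 McFarland. Compounds were prepared as 10 mg/ml stocks in DMF and added to 6 mm wells. DMF served as the negative control. Plates were incubated at 35 °C for 24 h, and the diameter of the growth inhibition zone was read in mm with a caliper.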

Staphylococcus aureus = experiment: Antibacterial activity agaisnt Staphylococcus aureus MTCC 3160 by agar diffusion method; assay type: functional
Summary of the method: as §1

Rattus norvegicus [1] = experiment: Antiulcerogenic activity against acetic acid-induced ulcerative colitis in albino rat assessed as ratio of wet weight and length at 12.5 mmol/kg, po; assay type: functional
Summary of the method: (§2)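 Male albino rats (190–200 g, n = 5 per group) received drug in DMSO by orogastric cannula daily for 5 days, with the last dose 2 h before colitis. After a 36 h fast and under ether, 4% acetic acid (5 ml/kg) was instilled 8 cm intrarectally. At 24 h, the distal 8 cm colon was scored for wet weight/length, ulcer area (1 mm² grid count), and ulcer index (lesion score 0–4 plus area).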

[2] = Toxicity in po dosed albino rat; assay type: organism-based; conditions: in vivo
Rattus norvegicus [3] = experiment: Antiulcerogenic activity against acetic acid-induced ulcerative colitis in albino rat assessed as ulcer area at 12.5 mmol/kg, po; assay type: functional
Summary of the method: as §2

Rattus norvegicus [4] = experiment: Antiulcerogenic activity against acetic acid-induced ulcerative colitis in albino rat assessed as ulcer index at 12.5 mmol/kg, po; assay type: functional
Summary of the method: as §2

Bacillus subtilis = experiment: Antibacterial activity agaisnt Bacillus subtilis MTCC 1456 by agar diffusion method; assay type: functional
Summary of the method: as §1

| SMILES | diameter of the inhibition zone (DIZ) (Candida albicans) [mm] | diameter of the inhibition zone (DIZ) (Escherichia coli) [mm] | diameter of the inhibition zone (DIZ) (Staphylococcus aureus) [mm] | Ratio (Rattus norvegicus [1]) | LD50 [2] [mg/kg] | ulcer area (Rattus norvegicus [3]) [cm2] | Activity (Rattus norvegicus [4]) [no unit] | diameter of the inhibition zone (DIZ) (Bacillus subtilis) [mm] |
| --- | --- | --- | --- | --- | --- | --- | --- | --- |
| COc1c(C(=O)O)c(O)cc2occc12 | 8 | – | – | – | – | – | – | – |
| COc1c(C(=O)O)c(O)c(N)c2occc12 | 8 | 10 | 8 | 90 | 396 | 3.3 | 5.5 | 8 |
| COc1c(C(=O)O)c(O)c(S(=O)(=O)Cl)c2occc12 | 20 | 8 | 8 | 112 | 390 | 4.7 | 8.1 | 8 |
| COc1c(C(=O)O)c(O)c(S(N)(=O)=O)c2occc12 | 14 | 8 | 8 | 103.4 | 400 | 4.4 | 7.4 | 8 |
| COc1c(C(=O)O)c(O)c(/N=N/c2ccccc2)c2occc12 | 18 | 10 | 8 | 84.5 | 410 | 2.6 | 4.8 | 10 |
| COc1c(C(=O)O)c(O)c(/N=N/c2ccc(S(=O)(=O)Nc3ccccn3)cc2)c2occc12 | 22 | 12 | 10 | 95.2 | 410 | 3.9 | 6.7 | 12 |
| COc1c(C(=O)O)c(O)c(NS(=O)(=O)c2ccccc2)c2occc12 | 10 | – | – | 99.1 | 400 | 4.4 | 7.4 | 10 |
| COc1c(C(=O)O)c(O)c(NS(=O)(=O)c2ccc(C)cc2)c2occc12 | 15 | – | – | 98.6 | 400 | 4.3 | 7.6 | 10 |
| COc1c(C(=O)O)c(O)c(NS(=O)(=O)c2ccc(Cl)cc2)c2occc12 | 8 | – | – | 86.4 | 390 | 2.6 | 4.6 | 12 |
| COc1c(C(=O)O)c(O)c(S(=O)(=O)Nc2ccccc2)c2occc12 | 15 | – | – | 119.9 | 396 | 5.1 | 8.5 | 12 |
| COc1c(C(=O)O)c(O)c(S(=O)(=O)Nc2ccc(C)cc2)c2occc12 | 10 | 12 | 8 | 111 | 396 | 4.7 | 8.1 | – |
| COc1c(C(=O)O)c(O)c(S(=O)(=O)Nc2ccc(Cl)cc2)c2occc12 | 12 | 12 | – | 112 | 410 | 4.8 | 8.2 | – |
| COc1c(C(=O)O)c(O)c(S(=O)(=O)Nc2ccc(Cl)cc2Cl)c2occc12 | 8 | – | – | 110 | 410 | 4.8 | 8.2 | – |
| COc1ccc(NS(=O)(=O)c2c(O)c(C(=O)O)c(OC)c3ccoc23)cc1 | 8 | – | – | 120.1 | 396 | 5.1 | 8.7 | 10 |
| C[C@@H]1[C@H](O)[C@@H](C)/C=C/C=C/C=C/C=C/C=C/C=C/C=C/[C@H](O[C@@H]2O[C@H](C)[C@@H](O)[C@H](N)[C@@H]2O)C[C@@H]2O[C@](O)(C[C@@H](O)C[C@@H](O)[C@H](O)CC[C@@H](O)C[C@@H](O)CC(=O)O[C@H]1C)C[C@H](O)[C@H]2C(=O)O [AMPHOTERICIN B] | 20 | – | – | – | – | – | – | – |
| O=C(O)c1cc(/N=N/c2ccc(S(=O)(=O)Nc3ccccn3)cc2)ccc1O [SULFASALAZINE] | 7 | 8 | 30 | 79 | – | 2.1 | 3.7 | 25 |
